Reference: ChEMBL document CHEMBL3108772, “Discovery of Potent and Orally Active p53-MDM2 Inhibitors RO5353 and RO2468 for Potential Clinical Development” (ACS Med Chem Lett, 2014)
One block for each compound: values may come before it. Active and inactive are the calls of the source. The calls are words filed in the database; no cut-off is given here.

What was measured:
SJSA-1 [1] = experiment: Antiproliferative activity against human SJSA cells expressing wild-type p53 by MTT assay
SW480 = experiment: Antiproliferative activity against human SW480 cells expressing p53 mutant by MTT assay
[2] = Oral bioavailability in C57 mouse at 25 mg/kg; format: ADME, organism-based; settings: in vivo
How it was run: (§1)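 Single-dose PK in male C57 mice, given orally (PO) or intravenously (IV). Plasma exposure (AUC normalized to dose, Cmax) was taken from the oral arms. Clearance and t1/2 were taken from the IV arms. F is oral bioavailability.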

SJSA-1 [3] = experiment: Antitumor activity against human SJSA1 cells xenografted in nude mouse assessed as tumor regression at 6.25 mg/kg, po qd administered for 2 weeks; format: functional, organism-based; set-up: dose 6.25 mg/kg
[4] = Apparent terminal half life in C57 mouse at 0.64 mg/kg, iv; format: ADME, organism-based; set-up: dose 0.64 mg/kg, route intravenous; settings: in vivo, read-out: betat1/2(app) (converted); how it was run: as §1
[5] = Cmax in C57 mouse at 25 mg/kg, po; format: ADME, organism-based; set-up: dose 25 mg/kg, route oral; settings: in vivo; how it was run: as §1
[6] = Total plasma clearance in C57 mouse at 0.64 mg/kg, iv; format: ADME, organism-based; set-up: dose 0.64 mg/kg, route intravenous; how it was run: as §1
[7] = Intrinsic clearance in human liver microsomes at […] preincubated for 5 mins followed by NADPH addition by LC-MS/MS analysis; format: ADME; settings: read-out: CLH
Mus musculus [8] = experiment: AUC/dose in C57 mouse at 25 mg/kg, po; format: ADME, organism-based, Plasma; set-up: dose 25 mg/kg, route oral; settings: in vivo; how it was run: as §1
SJSA-1 [9] = experiment: Antiproliferative activity against human SJSA cells expressing wild-type p53 by MTT assay
Mus musculus [10] = experiment: AUC/dose in C57 mouse at 10 mg/kg, po; format: ADME, organism-based, Plasma; set-up: dose 10 mg/kg, route oral; settings: in vivo; how it was run: as §1
RKO = experiment: Antiproliferative activity against human RKO cells expressing wild-type p53 by MTT assay; format: functional, cell-based
How it was run: (§2)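 MTT antiproliferation assay in human cancer lines: SJSA, HCT116 and RKO are wild-type p53; SW480 is mutant p53. IC50 came from one experiment run in duplicate.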

[11] = Cmax in C57 mouse at 10 mg/kg, po; format: ADME, organism-based; set-up: dose 10 mg/kg, route oral; settings: in vivo; how it was run: as §1
[12] = Apparent terminal half life in C57 mouse at 2.5 mg/kg, iv; format: ADME, organism-based; set-up: dose 2.5 mg/kg, route intravenous; settings: in vivo, read-out: betat1/2(app) (converted); how it was run: as §1
[13] = Total plasma clearance in C57 mouse at 2.5 mg/kg, iv; format: ADME, organism-based; set-up: dose 2.5 mg/kg, route intravenous; how it was run: as §1
SJSA-1 [14] = experiment: Antitumor activity against human SJSA1 cells xenografted in nude mouse assessed as tumor regression at 10 mg/kg, po qd administered for 2 weeks; format: functional, organism-based; set-up: dose 10 mg/kg
HCT-116 = experiment: Antiproliferative activity against human HCT116 cells expressing wild-type p53 by MTT assay; format: functional, cell-based; how it was run: as §2
[15] = Oral bioavailability in C57 mouse at 10 mg/kg; format: ADME, organism-based; settings: in vivo; how it was run: as §1
Mus musculus [16] = experiment: Toxicity in nude mouse xenografted with human SJSA1 cells assessed as body weight loss at 3 to 20 mg/kg, po qd administered for 2 weeks; format: organism-based, SJSA-1; set-up: dose 3-20 mg/kg, route oral; settings: in vivo, 336 h
SJSA-1 [17] = experiment: Antitumor activity against human SJSA1 cells xenografted in nude mouse assessed as tumor growth inhibition at 3 mg/kg, po qd administered for 2 weeks; format: functional, organism-based; set-up: dose 3 mg/kg
[18] = Apparent terminal half life in C57 mouse at 2 mg/kg, iv; format: ADME, organism-based; set-up: dose 2 mg/kg, route intravenous; settings: in vivo, read-out: betat1/2(app) (converted); how it was run: as §1
[19] = Total plasma clearance in C57 mouse at 2 mg/kg, iv; format: ADME, organism-based; set-up: dose 2 mg/kg, route intravenous; how it was run: as §1
[20] = Oral bioavailability in C57 mouse at 5 mg/kg; format: ADME, organism-based; settings: in vivo; how it was run: as §1
[21] = Cmax in C57 mouse at 5 mg/kg, po; format: ADME, organism-based; set-up: dose 5 mg/kg, route oral; settings: in vivo; how it was run: as §1
Mus musculus [22] = experiment: AUC/dose in C57 mouse at 5 mg/kg, po; format: ADME, organism-based, Plasma; set-up: dose 5 mg/kg, route oral; settings: in vivo; how it was run: as §1

SMILES: COc1cc(C(N)=O)ccc1NC(=O)C1NC(CC(C)(C)C)C2(C(=O)Nc3cc(Cl)sc32)C1c1cccc(Cl)c1F (racemic)
IC50 (SJSA-1 [1]): 0.011 µM | IC50 (SW480): 7.87 µM

SMILES: COc1cc(C(N)=O)ccc1NC(=O)[C@@H]1N[C@@H](CC(C)(C)C)[C@@]2(C(=O)Nc3cc(Cl)ccc32)[C@H]1c1cccc(Cl)c1F
bioavailability [2]: 92% | Activity (SJSA-1 [3]): Active | half-life [4]: 7.1 h | IC50 (SJSA-1 [1]): 0.013 µM | Cmax [5]: 5800 ng/mL | clearance [6]: 5.8 mL/min/kg | IC50 (SW480): 5.19 µM | CLint scaled [7]: 7.5 mL/min/kg | AUC/dose (Mus musculus [8]): 3.7 µg·h/mL/mg/kg

SMILES: COc1cc(C(N)=O)ccc1NC(=O)[C@@H]1N[C@@H](CC(C)(C)C)[C@@]2(C(=O)Nc3cc(Cl)sc32)[C@H]1c1cccc(Cl)c1F
Activity (SJSA-1 [9]): Active | AUC/dose (Mus musculus [10]): 1.5 µg·h/mL/mg/kg | Activity (RKO): Active | Cmax [11]: 1300 ng/mL | half-life [12]: 3 h | clearance [13]: 9.9 mL/min/kg | Activity (SJSA-1 [14]): Active | Activity (HCT-116): Active | bioavailability [15]: 92% | Activity (Mus musculus [16]): Non-toxic | TGI (SJSA-1 [17]): Active | CLint scaled [7]: 2 mL/min/kg

SMILES: COc1cc(C(N)=O)ccc1NC(=O)[C@@H]1N[C@@H](CC(C)(C)C)[C@@]2(C(=O)Nc3ccncc32)[C@H]1c1cccc(Cl)c1F (racemic)
IC50 (SJSA-1 [1]): 2.11 µM | IC50 (SW480): 13.4 µM

SMILES: COc1cc(C(=O)O)ccc1NC(=O)C1NC(CC(C)(C)C)C2(C(=O)Nc3cc(Cl)sc32)C1c1cccc(Cl)c1F (racemic)
IC50 (SJSA-1 [1]): 0.009 µM | IC50 (SW480): 29.3 µM

SMILES: COc1cc(C(N)=O)ccc1NC(=O)[C@@H]1N[C@@H](CC(C)(C)C)[C@@]2(C(=O)Nc3cc(Cl)ncc32)[C@H]1c1cccc(Cl)c1F
Activity (SJSA-1 [9]): Active | Activity (RKO): Active | Activity (SJSA-1 [14]): Active | Activity (HCT-116): Active | half-life [18]: 3 h | clearance [19]: 1.8 mL/min/kg | bioavailability [20]: 46% | Activity (Mus musculus [16]): Non-toxic | TGI (SJSA-1 [17]): Active | CLint scaled [7]: 10.2 mL/min/kg | Cmax [21]: 2100 ng/mL | AUC/dose (Mus musculus [22]): 4.2 µg·h/mL/mg/kg

SMILES: COc1cc(C(=O)O)ccc1NC(=O)[C@@H]1N[C@@H](CC(C)(C)C)[C@@]2(C(=O)Nc3nc(Cl)ncc32)[C@H]1c1cccc(Cl)c1F (racemic)
IC50 (SJSA-1 [1]): 0.1 µM | IC50 (SW480): > 30 µM

SMILES: COc1cc(C(N)=O)ccc1NC(=O)[C@@H]1N[C@@H](CC(C)(C)C)[C@@]2(C(=O)Nc3nc(Cl)ncc32)[C@H]1c1cccc(Cl)c1F (racemic)
IC50 (SJSA-1 [1]): 0.09 µM | IC50 (SW480): 10.7 µM

SMILES: COc1cc(C(=O)O)ccc1NC(=O)[C@@H]1N[C@@H](CC(C)(C)C)[C@@]2(C(=O)Nc3nc(Cl)ccc32)[C@H]1c1cccc(Cl)c1F (racemic)
IC50 (SJSA-1 [1]): 0.045 µM | IC50 (SW480): 15.4 µM

SMILES: COc1cc(C(N)=O)ccc1NC(=O)C1NC(CC(C)(C)C)C2(C(=O)Nc3cc(Cl)ncc32)C1c1cccc(Cl)c1F (racemic)
IC50 (SJSA-1 [1]): 0.014 µM | IC50 (SW480): 12.8 µM

SMILES: COc1cc(C(=O)O)ccc1NC(=O)[C@@H]1N[C@@H](CC(C)(C)C)[C@@]2(C(=O)Nc3ncccc32)[C@H]1c1cccc(Cl)c1F (racemic)
IC50 (SJSA-1 [1]): 1.37 µM | IC50 (SW480): > 30 µM

More lines, main results first:

IC50 (SJSA-1 [1]): 0.043 µM | IC50 (SW480): > 30 µM
SMILES: COc1cc(C(=O)O)ccc1NC(=O)[C@@H]1N[C@@H](CC(C)(C)C)[C@@]2(C(=O)Nc3cc(Cl)ncc32)[C@H]1c1cccc(Cl)c1F (racemic)

IC50 (SJSA-1 [1]): 0.061 µM | IC50 (SW480): > 30 µM
SMILES: COc1cc(C(=O)O)ccc1NC(=O)[C@@H]1N[C@@H](CC(C)(C)C)[C@@]2(C(=O)Nc3cc(Cl)cnc32)[C@H]1c1cccc(Cl)c1F (racemic)

IC50 (SJSA-1 [1]): 0.042 µM | IC50 (SW480): 5.9 µM
SMILES: COc1cc(C(N)=O)ccc1NC(=O)[C@@H]1N[C@@H](CC(C)(C)C)[C@@]2(C(=O)Nc3cc(Cl)cnc32)[C@H]1c1cccc(Cl)c1F (racemic)

IC50 (SJSA-1 [1]): 0.067 µM | IC50 (SW480): 5.26 µM
SMILES: COc1cc(C(N)=O)ccc1NC(=O)[C@@H]1N[C@@H](CC(C)(C)C)[C@@]2(C(=O)Nc3nc(Cl)ccc32)[C@H]1c1cccc(Cl)c1F (racemic)

IC50 (SJSA-1 [1]): 22.7 µM | IC50 (SW480): > 30 µM
SMILES: COc1cc(C(=O)O)ccc1NC(=O)[C@@H]1N[C@@H](CC(C)(C)C)[C@@]2(C(=O)Nc3ccncc32)[C@H]1c1cccc(Cl)c1F (racemic)

AUC/dose (Mus musculus [10]): 0.08 µg·h/mL/mg/kg | Cmax [11]: 300 ng/mL | half-life [12]: 1.68 h | clearance [13]: 68.6 mL/min/kg | bioavailability [15]: 32%
SMILES: COc1cc(C(=O)O)ccc1NC(=O)[C@@H]1N[C@@H](CC(C)(C)C)[C@@]2(C(=O)Nc3cc(Cl)sc32)[C@H]1c1cccc(Cl)c1F
Activity (SJSA-1 [9]): Active | Activity (RKO): Active | Activity (HCT-116): Active
